The source of these data is ChEMBL document CHEMBL3407386, “Design, synthesis, and biological evaluation of tetrazole analogs of Cl-amidine as protein arginine deiminase inhibitors” (J Med Chem, 2015).

Structures are written as SMILES. pEC50: −log10 of the molar value. Activity calls are given as the source filed them. No cut-off for these calls is given here.

Data set [1] deals with U2OS. The data set is described as follows: Antiproliferative activity against human U2OS cells expressing PAD4 assessed as cell viability at 20 uM after 72 hrs by XTT assay. Type of data set: functional. The method in brief:
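U2OS cells were treated the next day at 20 μM final for 72 h, with DMSO and Triton X-100 as controls. Viability was read by XTT absorbance at 475 nm.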
On the technique in general: Tetrazolium dyes change colour on reduction, which living cells bring about.

A further data set concerns Liver. As to the kind of experiment: Metabolic stability in mouse liver microsomes. Type of data set: ADME.
Data set [2] deals with Protein-arginine deiminase type-4 (Homo sapiens) (UniProt Q9UM07). As to the kind of experiment: Inhibition of PAD4 (unknown origin) using N-alpha-benzoyl-L-arginine ethyl ester as substrate assessed as citrulline production after 15 mins by COLDER assay.
Data set [3] deals with U2OS. The data set is described as follows: Antiproliferative activity against human U2OS cells expressing PAD4 assessed as cell viability after 72 hrs by XTT assay. Type of data set: functional, cell-based. The method, boiled down: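 U2OS human osteosarcoma cells were plated and treated the next day with an eight-point concentration series for 72 h. Viability was read by XTT at 475 nm. EC50 was fitted to a dose–response equation with range (uninhibited minus background) and slope factor.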

A short description of data set [4]: Cytotoxicity against human neutrophils assessed as cell viability after 4 hrs by XTT assay. Particulars: Neutrophil. In kind it is cell-based. The method in brief:
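Freshly isolated human neutrophils in RPMI 1640 with 10% FBS were seeded at 40 000 cells/well on poly-L-lysine and allowed to adhere for 1 h. They were exposed to compound at 1–500 μM for 4 h, and viability was read by XTT.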

For data set [5], the target named is Protein-arginine deiminase type-4 (Mus musculus) (UniProt Q9Z183). As to the kind of experiment: Inhibition of PAD4 in C57BL/6 mouse bone marrow neutrophils assessed as inhibition of PMA-stimulated neutrophil extracellular trap formation at […] preincubated for 30 mins followed by PMA stimulation measured after 3 to 4 hrs by […]. The method, boiled down:
(§1)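 C57BL/6 bone-marrow neutrophils were isolated on a Percoll gradient (69–78% interface, >95% Ly-6G+) and seeded at 1.5 × 10^5 on poly-L-lysine coverslips. They were pretreated for 30 min in Locke's solution, then given 100 nM PMA for 3–4 h, PFA-fixed, and stained with Hoechst and anti-myeloperoxidase. NETs (decondensed MPO+ nuclei) were counted blind over ≥5 fields as % of total cells.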

The species entered for data set [6] is Homo sapiens. As to the kind of experiment: Selectivity ratio for PAD1 (unknown origin) over PAD3 (unknown origin).
In data set [7] the target is T1, Protein-arginine deiminase type-1 (Homo sapiens) (UniProt Q9ULC6).
T1 sequence (whole entry): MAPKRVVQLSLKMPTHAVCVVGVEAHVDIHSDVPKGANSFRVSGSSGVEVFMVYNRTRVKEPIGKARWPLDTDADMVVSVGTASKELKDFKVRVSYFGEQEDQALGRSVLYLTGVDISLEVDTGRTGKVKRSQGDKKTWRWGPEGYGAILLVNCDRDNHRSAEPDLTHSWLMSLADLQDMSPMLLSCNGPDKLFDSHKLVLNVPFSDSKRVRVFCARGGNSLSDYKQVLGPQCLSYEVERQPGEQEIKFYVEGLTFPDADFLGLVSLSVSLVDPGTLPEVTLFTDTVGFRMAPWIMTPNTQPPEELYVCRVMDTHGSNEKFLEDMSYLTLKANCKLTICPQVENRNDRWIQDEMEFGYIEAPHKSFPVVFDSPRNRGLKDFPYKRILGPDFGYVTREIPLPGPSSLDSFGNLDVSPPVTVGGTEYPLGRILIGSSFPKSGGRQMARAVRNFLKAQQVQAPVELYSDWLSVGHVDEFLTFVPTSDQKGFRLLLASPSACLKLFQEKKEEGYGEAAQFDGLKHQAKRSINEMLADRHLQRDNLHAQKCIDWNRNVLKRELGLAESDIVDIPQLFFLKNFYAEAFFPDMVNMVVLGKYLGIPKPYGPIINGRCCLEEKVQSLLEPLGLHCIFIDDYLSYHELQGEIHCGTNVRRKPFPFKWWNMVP
As to the kind of experiment: Inhibition of PAD1 (unknown origin) using N-alpha-benzoyl-L-arginine ethyl ester as substrate assessed as citrulline production after 15 mins by COLDER assay.

For data set [8], the species on record is Homo sapiens. The data set is described as follows: Selectivity ratio for PAD1 (unknown origin) over PAD2 (unknown origin).
The target in data set [9] is Protein-arginine deiminase type-4 (Mus musculus) (UniProt Q9Z183). As to the kind of experiment: Inhibition of PAD4 in C57BL/6 mouse bone marrow neutrophils assessed as inhibition of PMA-stimulated neutrophil extracellular trap formation at 2 to 200 uM preincubated for 30 mins followed by PMA stimulation measured after 3 to 4 hrs by […]. The method, boiled down:
as §1

In data set [10] the target is Protein-arginine deiminase type-2 (Homo sapiens) (UniProt Q9Y2J8). The data set is described as follows: Inhibition of PAD2 (unknown origin) using N-alpha-benzoyl-L-arginine ethyl ester as substrate assessed as citrulline production after 15 mins by COLDER assay.
For data set [11], the target named is T1, Protein-arginine deiminase type-1 (Homo sapiens). As to the kind of experiment: Ratio of Kinact to Ki for PAD1 (unknown origin) using N-alpha-benzoyl-L-arginine ethyl ester as substrate assessed as citrulline production after 15 mins by COLDER assay.
Data set [12] addresses Protein-arginine deiminase type-4 (Homo sapiens) (UniProt Q9UM07). The data set is described as follows: Ratio of Kinact to Ki for PAD4 (unknown origin) using N-alpha-benzoyl-L-arginine ethyl ester as substrate assessed as citrulline production after 15 mins by COLDER assay.

Sequence of Protein-arginine deiminase type-4 (Homo sapiens) (Q9UM07 whole entry): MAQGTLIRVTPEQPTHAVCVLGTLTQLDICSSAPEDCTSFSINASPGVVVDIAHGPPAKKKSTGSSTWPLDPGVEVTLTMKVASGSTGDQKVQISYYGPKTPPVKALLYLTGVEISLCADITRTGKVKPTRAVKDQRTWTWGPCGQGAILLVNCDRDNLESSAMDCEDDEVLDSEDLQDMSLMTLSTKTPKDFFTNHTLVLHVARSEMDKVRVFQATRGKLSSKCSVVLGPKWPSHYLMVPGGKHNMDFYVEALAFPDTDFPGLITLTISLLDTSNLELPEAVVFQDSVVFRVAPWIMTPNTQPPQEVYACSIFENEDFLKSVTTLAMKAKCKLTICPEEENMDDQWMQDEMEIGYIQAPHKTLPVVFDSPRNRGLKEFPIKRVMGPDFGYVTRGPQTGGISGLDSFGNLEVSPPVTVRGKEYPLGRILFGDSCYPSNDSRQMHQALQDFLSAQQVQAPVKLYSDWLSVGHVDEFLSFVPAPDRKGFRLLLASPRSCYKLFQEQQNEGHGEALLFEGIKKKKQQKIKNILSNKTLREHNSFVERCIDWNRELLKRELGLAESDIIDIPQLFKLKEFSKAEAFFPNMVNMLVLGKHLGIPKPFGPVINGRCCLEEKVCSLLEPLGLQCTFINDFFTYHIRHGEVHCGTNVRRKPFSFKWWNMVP
Sequence of Protein-arginine deiminase type-4 (Mus musculus) (Q9Z183 whole entry): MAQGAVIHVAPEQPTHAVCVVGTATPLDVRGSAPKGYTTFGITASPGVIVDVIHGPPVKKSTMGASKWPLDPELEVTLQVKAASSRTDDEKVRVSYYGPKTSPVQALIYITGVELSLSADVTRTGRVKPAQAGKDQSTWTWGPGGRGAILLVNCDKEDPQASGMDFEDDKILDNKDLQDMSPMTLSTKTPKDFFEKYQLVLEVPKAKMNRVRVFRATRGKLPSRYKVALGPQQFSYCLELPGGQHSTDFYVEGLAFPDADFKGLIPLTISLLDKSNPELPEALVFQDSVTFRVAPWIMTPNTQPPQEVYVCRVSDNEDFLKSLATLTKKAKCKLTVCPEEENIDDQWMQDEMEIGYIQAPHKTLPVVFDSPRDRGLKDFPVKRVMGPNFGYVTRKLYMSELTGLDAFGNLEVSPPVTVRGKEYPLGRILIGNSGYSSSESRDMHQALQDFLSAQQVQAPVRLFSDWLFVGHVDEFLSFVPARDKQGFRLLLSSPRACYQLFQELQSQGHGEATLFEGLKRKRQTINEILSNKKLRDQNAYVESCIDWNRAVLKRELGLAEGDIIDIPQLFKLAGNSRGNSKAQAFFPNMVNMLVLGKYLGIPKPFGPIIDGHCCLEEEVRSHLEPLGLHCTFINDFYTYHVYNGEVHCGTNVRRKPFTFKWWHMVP
Sequence of Protein-arginine deiminase type-2 (Homo sapiens) (Q9Y2J8 whole entry): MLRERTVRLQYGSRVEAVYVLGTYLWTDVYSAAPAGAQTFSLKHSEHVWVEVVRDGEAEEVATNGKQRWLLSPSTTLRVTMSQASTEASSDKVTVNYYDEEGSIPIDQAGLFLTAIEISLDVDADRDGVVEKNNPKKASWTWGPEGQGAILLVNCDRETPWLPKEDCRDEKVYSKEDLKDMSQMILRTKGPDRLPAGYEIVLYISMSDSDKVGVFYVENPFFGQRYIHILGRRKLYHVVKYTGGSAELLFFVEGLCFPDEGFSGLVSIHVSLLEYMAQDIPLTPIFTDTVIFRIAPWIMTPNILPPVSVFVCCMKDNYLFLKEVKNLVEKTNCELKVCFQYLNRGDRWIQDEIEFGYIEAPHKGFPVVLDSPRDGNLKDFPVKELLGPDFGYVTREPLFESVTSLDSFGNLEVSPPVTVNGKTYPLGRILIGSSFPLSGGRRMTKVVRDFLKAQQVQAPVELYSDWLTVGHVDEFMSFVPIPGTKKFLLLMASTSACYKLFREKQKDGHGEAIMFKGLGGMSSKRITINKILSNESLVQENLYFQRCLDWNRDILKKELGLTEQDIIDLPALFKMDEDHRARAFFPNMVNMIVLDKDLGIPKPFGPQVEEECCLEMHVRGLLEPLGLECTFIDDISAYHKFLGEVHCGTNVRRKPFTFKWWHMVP

For orientation: pEC50 means the EC50 on a negative log10 scale, so that one unit is a factor of ten. Regarding `CC(C)(C)n1nnc([C@H](CCCNC(=N)CF)NC(=O)c2ccc(-c3ccccc3)cc2)n1`, the viability at 20 µM in the data set on U2OS [1] (read-out: Activity) is above 50%. Further, the Stability result in the data set with Liver is given as “Stable”. Moreover, in [2], the inhibition result is “inactive”. The pEC50 in the data set on U2OS [3] was 4.35.

For `CC(C)(C)n1nnc([C@H](CCCNC(=N)CCl)NC(=O)c2ccccc2C(=O)O)n1`, the outcome in the data set on U2OS [1] was inactive. Besides, in data set [4], the pEC50 was 3.01. Also, the inhibition result in [5] was “Active”. The Stability result with Liver is listed as “Stable”.

Consider `N=C(CF)NCCC[C@H](NC(=O)c1ccccc1)c1nn[nH]n1`, for which the outcome in the data set with U2OS [1] was inactive. The inhibition result in data set [2] was “inactive”.

With `N=C(CF)NCCC[C@H](NC(=O)c1ccccc1C(=O)O)c1nn[nH]n1`, in the data set with U2OS [1], the outcome was inactive. The Selectivity ratio in the data set listed under Homo sapiens [6] and in the data set listed under Homo sapiens [8] was 20 each time. The Stability result with Liver is “Stable”. For the same molecule, the inhibition result in [7] was “Active”. The inhibition entry in data set [2] was “inactive”.

For `N=C(CCl)NCCC[C@H](NC(=O)c1ccccc1)c1nn[nH]n1`, the result in the data set with U2OS [1] was inactive.

In the case of `CC(C)(C)n1nnc([C@H](CCCNC(=N)CCl)NC(=O)c2ccccc2)n1`, the result in the data set with U2OS [1] was inactive.

Regarding `N=C(CCl)NCCC[C@H](NC(=O)c1ccccc1)C(N)=O`, in [9], the inhibition result was “Active”.

For `N=C(CF)NCCC[C@H](NC(=O)c1ccccc1)C(N)=O`, the inhibition result in data set [2] is “inactive”.

Take `N=C(CCl)NCCC[C@H](NC(=O)c1ccc(-c2ccccc2)cc1)c1nn[nH]n1`: the result in the data set with U2OS [1] was inactive.

For `CC(C)(C)n1nnc([C@H](CCCNC(=N)CF)NC(=O)c2ccccc2C(=O)O)n1`, the outcome in the data set on U2OS [1] was inactive. Also, the inhibition result in data set [10] is “Active”. For the same molecule, the Stability entry with Liver is recorded as “Stable”. Further, in data set [2], the inhibition entry was “inactive”.

As to `CC(C)(C)n1nnc([C@H](CCCNC(=N)CCl)NC(=O)c2ccc(-c3ccccc3)cc2)n1`, the negative-log EC50 (pEC50) was 4.51 in data set [4] and 5.00 with U2OS [3]. For the same molecule, the inhibition result in data set [2] was “inactive”.

On to `CC(C)(C)n1nnc([C@H](CCCNC(=N)CF)NC(=O)c2ccccc2)n1`, for which, in the data set on U2OS [1], the outcome was inactive. In addition, the inhibition result in [2] is “inactive”.

With `N=C(CCl)NCCC[C@H](NC(=O)c1ccccc1C(=O)O)c1nn[nH]n1`, in the data set on U2OS [1], the result was inactive. The Selectivity ratio in the data set filed under Homo sapiens [6] and in the data set filed under Homo sapiens [8] was 15 throughout. In addition, the Ratio amounted to 82000 M⁻¹ min⁻¹ in data set [11] and 159000 M⁻¹ min⁻¹ in data set [12].

On to `N=C(CF)NCCC[C@H](NC(=O)c1ccc(-c2ccccc2)cc1)c1nn[nH]n1`, for which, in the data set on U2OS [1], the result was inactive. Also, the inhibition entry in data set [2] is “inactive”.
